Source: ChEMBL document CHEMBL1134539, “Significance of asymmetric sites in choosing siderophores as deferration agents” (J Med Chem, 2001)
“And” between values parts separate entries of the source, which are not always exact repeats. Equal values may be shown once.

Key:
Paracoccus denitrificans [1] = experiment: Michaelis-Menten constant for accumulation of [55Fe]-labeled low-affinity component complexes by Paracoccus denitrificans; type: functional, organism-based
How it was run: (§1)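 Late log-phase P. denitrificans (ATCC 17741), grown in defined low-iron medium with 0.5 μM Fe(III), washed and resuspended in transport buffer to OD660 1.00. Suspensions were preincubated 15 min at 30 °C with shaking before [55Fe] ferric chelate was added at 0.1–5.0 μM. Samples were taken every 20 s for 2 min, stopped in chilled buffer, filtered, rinsed and scintillation counted. Initial rates were expressed per mg protein, and Km and Vmax were taken from Lineweaver–Burk fits.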

Paracoccus denitrificans [2] = experiment: Michaelis-Menten constant for accumulation of [55Fe]-labeled high-affinity component complexes by Paracoccus denitrificans; type: functional, organism-based; how it was run: as §1
Paracoccus denitrificans [3] = experiment: Maximum velocity of accumulation of [55Fe]-labeled high-affinity component complexes by Paracoccus denitrificans; type: functional, organism-based; parameters: unit not given here; how it was run: as §1
Paracoccus denitrificans [4] = experiment: Maximum velocity of accumulation of [55Fe]-labeled low-affinity component complexes by Paracoccus denitrificans; type: functional, organism-based; parameters: unit not given here; how it was run: as §1
[5] = Iron clearance was stimulated by the compound was expressed as % distribution of excreted Fe in bile by subcutaneous dose of 150 umol/kg; type: ADME; conditions: in vivo, sc
How it was run: (§2)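 Non-iron-overloaded, bile duct-cannulated male Sprague–Dawley rats (about 400 g), housed in metabolic cages with free access to water. Single sc injection at 150 µmol/kg. Bile was collected at 3-h intervals for 48 h and urine every 24 h. Excreted iron was apportioned between bile and urine.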

[6] = Iron clearance was stimulated by the compound was expressed as % distribution of excreted Fe in urine by subcutaneous dose of 150 umol/kg; type: ADME; conditions: in vivo, sc; how it was run: as §2
Rattus norvegicus = experiment: Iron clearance was stimulated by the compound was expressed as % efficiency by subcutaneous dose of 150 umol/kg; type: functional
How it was run: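 Bile duct-cannulated, non-iron-overloaded male Sprague–Dawley rats (about 400 g) were kept in metabolic cages and given one sc dose of 150 µmol/kg. Bile was collected every 3 h and urine every 24 h over 48 h. Efficiency is the excreted iron minus that of control animals, divided by the theoretical iron excretion from dose and coordination chemistry.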

Compound	Km (Paracoccus denitrificans [1])	Km (Paracoccus denitrificans [2]) [µM]	Vmax (Paracoccus denitrificans [3])	Vmax (Paracoccus denitrificans [4])	Distribution of excreted Fe [5] [%]	Distribution of excreted Fe [6] [%]	Efficiency (Rattus norvegicus) [%]
C[C@H]1OC(c2cccc(O)c2O)=N[C@@H]1C(=O)N(CCCCNC(=O)c1cccc(O)c1O)CCCNC(=O)c1cccc(O)c1O	0.55 µM and 0.53 µM	0.11	157 and 153	245 and 247	–	–	–
C[C@@H]1OC(c2cccc(O)c2O)=N[C@H]1C(=O)N(CCCNC(=O)c1cccc(O)c1O)CCCNC(=O)c1cccc(O)c1O	3.5 µM	–	–	96	90.8	9.2	16
C[C@H]1OC(c2cccc(O)c2O)=NC1C(=O)N(CCCNC(=O)c1cccc(O)c1O)CCCNC(=O)c1cccc(O)c1O (stereo not given in full)	2.2 µM	0.23	129	413	84.6	15.4	13.8
C[C@H]1OC(c2cccc(O)c2O)=N[C@@H]1C(=O)N(CCCCNC(=O)c1cccc(O)c1O)CCCCNC(=O)c1cccc(O)c1O	1 µM	0.17	138	229	–	–	–
